Assay results reported in ChEMBL document CHEMBL4513216, “Probing the Open Global Health Chemical Diversity Library for Multistage-Active Starting Points for Next-Generation Antimalarials” (ACS Infect Dis, 2020).

experiment: Toxicity liver stage against HepG2, at 10uM; format: cell-based; set-up: test concentration 10 uM, cell line HepG2-A16-CD81EGFP; details: human, HepG2-A16-CD81EGFP cells; read-out: INHIBITION
Summary of the method: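 Uninfected HepG2-A16-CD81EGFP cells, 3 × 10^3 per well, 1536-well, plated on prespotted compound at 10 μM final, parasite-free screening media added to match infected plates; puromycin 10 μM positive, DMSO 0.5% negative; run in parallel with 48 h PbLuc assay at 37 °C, 5% CO2; viability by CellTiter-Glo luminescence, normalized to controls.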

| SMILES | cytotoxicity at 10 µM [%] |
| --- | --- |
| CNC(=O)CNC(=O)NCc1cc2c(s1)CCC(C)(C)C2 | 4.08 |
| COCC(=O)N1CCC2(CC1)CC(COC)N(Cc1ccccn1)C2 (stereo unspecified) | -101 |
| Cc1cccc2nc(CN3CCCC(Cn4ccnn4)C3)cc(=O)n12 (stereo unspecified) | 3.23 |
| CCOc1ccccc1CC(=O)N1C[C@@H](C(=O)O)[C@H](C2CC2)C1 | 1.12 |
| O=C(NCCc1cccs1)NCC(O)c1cccc(F)c1 (stereo unspecified) | -4.07 |
| CSc1nc(N)cc(N2C[C@H]3CC[C@@H](C2)N(Cc2cscn2)C3=O)n1 | -12 |
| CN1CCCC1CNC(=O)CCCOCc1ccccc1 (stereo unspecified) | -5.59 |
| Cc1cc(C(C)C(=O)N2CCCN(Cc3cscn3)CC2)c(C)o1 (stereo unspecified) | -1.58 |
| COCC(=O)N1CCCC(COc2ccccc2C)C1 (stereo unspecified) | 2.06 |
| N#Cc1ccc(NC2CCN(Cc3ccccn3)CC2)c(F)c1 | 0.109 |
| CCc1nnc(CN2CCOC(Cn3cccn3)C2)o1 (stereo unspecified) | -8.15 |
| Cc1cnn(CCC(=O)N2CCN(c3nccs3)CC2)c1 | -8.03 |
| C[C@H]1C[C@H]2CN(Cc3ccccn3)CC[C@@H]2O1 | -78.2 |
| c1ccc(CN2CCC(Cc3noc(C4CC4)n3)CC2)cc1 | 5.56 |
| CCc1ncc(C(=O)N2C[C@@H](C)O[C@@H](C)C2)cn1 | -4.34 |
| CO[C@H]1CN(C(=O)c2ccc(C)o2)[C@@H]2CCCO[C@H]12 | -153 |
| Cc1cnn(CCNCc2csc(-c3ccc(F)cc3)n2)c1 | -8.54 |
| CCNC(=O)C1CCCN(c2ccc3ccc(F)cc3n2)C1 (stereo unspecified) | -1.69 |
| COc1ccc(CC(=O)N2CCCC2Cn2cccn2)cc1F (stereo unspecified) | -0.587 |
| CC(=O)N1CCO[C@@H]2CN(C(=O)NCc3cccnc3)CC[C@@H]2C1 | 7.34 |
| O=C(CCCc1ccc(Cl)cc1)N1CCN(C(=O)c2ccc[nH]2)CC1 | 10.7 |
| O=C(c1c[nH]nn1)N1CCCC1C1CCCCC1 (stereo unspecified) | 3.81 |
| CCNC(=O)C1CCN(Cn2nc(-c3ccccc3)oc2=O)CC1 | 11.5 |

| SMILES | cytotoxicity at 10 µM [%] |
| --- | --- |
| O=C([C@@H]1COC[C@H]2CN(CC3CCCC3)C[C@H]21)N1CCOCC1 | 14.9 |
| CC(c1cn2ccsc2n1)n1cc2[nH]cccc-2c1=O (stereo unspecified) | -1.97 |
| CC(C)c1nc(O)c2nnn(C[C@@H]3CCCN(Cc4cccs4)C3)c2n1 | 1.76 |
| O=C(c1cnc2[nH]c(=O)[nH]c(=O)c2c1)N1CCCC1C1CCCCC1 (stereo unspecified) | -5.94 |
| COCCOCC(=O)N1CCc2cc(Cl)cc(Cl)c2C1 | 1.4 |
| Cc1ccc(S(=O)(=O)n2ccn(C(=O)COc3ccccc3)c2=O)cc1 | 5.34 |
| CCN(CC)C(=O)CN1CCCC1c1nc(C)c2c(n1)N(C)C(=O)CC2 (stereo unspecified) | 3.1 |
| CN1CC(=O)N(c2cnn(C)c2)CC12CCN(Cc1ccccc1)C2 (stereo unspecified) | -7.24 |
| COCC(=O)Nc1ccc(-c2noc([C@@H]3CCCN3)n2)cn1 | -1.16 |
| CNC(=O)c1cccc(C2CNCCN2C(=O)C2CCNCC2)c1 (stereo unspecified) | -2.39 |
| CN(C)c1cccc(C2CCCN2CCCN2CCOC2=O)c1 (stereo unspecified) | -10.2 |
| CC(C)c1nc(S(=O)(=O)N(C)c2cc(F)ccc2F)c[nH]1 | 13.9 |
| N#Cc1cnc2c(F)cc(F)cc2c1NC1CCN(CC(N)=O)CC1 | -2.89 |
| c1cnc2c(c1)cc([C@@H]1CCCO1)n2CCN1CCOCC1 | -19.7 |
| O=C(Nc1cc(Cl)ccc1N1CCCCC1)c1ccccn1 | -55 |
| O=C(O)C1(Oc2ccccc2)CCN(c2ccncc2)CC1 | -3.99 |
| O=C(c1ccoc1)N1CC[C@@H]2O[C@H](COCc3ccccn3)CC[C@@H]21 | 5.48 |
| O=C(c1cnc(-c2cccs2)s1)N1CCCN2CCCC2C1 (stereo unspecified) | -13.9 |
| Cn1nc(CNC(=O)C2CC2)cc1C1CC1 | 1.96 |
| COc1ccc(F)cc1S(=O)(=O)N1CCN(CCn2ccnc2)CC1 | -7.72 |
| COc1ccc(CC(C)(O)CNC(=O)NCc2cccs2)cc1 (stereo unspecified) | 5.62 |
| NC(=O)NCC1CCCCN1C(=O)c1ccc(Br)s1 (stereo unspecified) | -0.147 |
| NC(=O)C1(CCCc2ccccn2)CCCN(Cc2ncc[nH]2)C1 (stereo unspecified) | -0.00173 |

| SMILES | cytotoxicity at 10 µM [%] |
| --- | --- |
| CCC(CN1CCOCC1)NC(=O)Cc1c(C)[nH]c2cc(C)cc(C)c12 (stereo unspecified) | 19.6 |
| O=C1O[C@@H]2CN(Cc3cccnc3)C[C@@H]2N1CCCN1CCOCC1 | -2.27 |
| O=C(C[S+]([O-])Cc1ccc(F)cc1Cl)NC1CCCC1 (stereo unspecified) | 9.5 |
| Cc1c[nH]c(CN(C)C(C(=O)O)c2c(F)cccc2OC(C)C)n1 (stereo unspecified) | -50.6 |
| Clc1ccc2oc(C3CCN(Cc4nc(C5CC5)no4)CC3)nc2c1 | -5.15 |
| CC(C)Nc1ncccc1C(=O)NCc1ccnn1C | -5.87 |
| C=Cc1ccc(CSc2nc3c(c(=O)[nH]2)CN(CCC)CC3)cc1 | -4.68 |
| CNC(=O)c1ccc(C(=O)N2CCCC(n3ccnc3)C2)cn1 (stereo unspecified) | -8.89 |
| Cc1cc(N(C)C)nc(N2CCCC2c2cc(C)on2)n1 (stereo unspecified) | -2.38 |
| COc1ccccc1OC1CN(C(=O)C(c2ccccc2F)N(C)C)C1 (stereo unspecified) | 3.91 |
| CS(=O)(=O)N1CCc2ccc(C(=O)N3CCn4ncnc4C3)cc21 | -7.79 |
| COc1cccc(CN2CCC(CO)(Cc3ccc(Cl)cc3)CC2)c1O | -133 |
| Cn1cc(CN2CCC3(CC2)C(=O)Nc2ccccc23)cn1 | 0.134 |
| CNC(=O)c1cc(C)n(-c2cccc(OC)c2)c1C | -18.1 |
| Cc1ccc(F)cc1-n1c(COC(C)C)n[nH]c1=O | 4.72 |
| CCN1CCC2(C=C(C(=O)N(C)C)c3ccccc32)CC1 | -101 |
| COCc1cc(CNCc2c(C)n(CC(C)C)c3ccccc23)n[nH]1 | 12 |
| CC(C)N(C)Cc1nnc2n1CCCN(C(=O)c1ccco1)C2 | -1.17 |
| Cc1ccc(CN2CCC3(CC2)C(=O)N(CC(C)C)CCN3C)o1 | -0.508 |
| Nc1nccnc1CC1CCCN(Cc2cccc3[nH]ccc23)C1 (stereo unspecified) | 0.994 |
| CN(Cc1ccccn1)CC1CCCN1c1cccnn1 (stereo unspecified) | 2.43 |
| O=C(C1CCOc2ccccc2C1)N1Cc2cnn(CCO)c2C1 (stereo unspecified) | 4.61 |
| CCN(C)C1COC2(CCN(C(=O)c3ccc4[nH]ccc4c3)CC2)C1 (stereo unspecified) | -5.96 |

| SMILES | cytotoxicity at 10 µM [%] |
| --- | --- |
| COc1ccc(OC)c(Sc2ncccc2C(=O)N(C)CCC#N)c1 | 13.3 |
| Cc1cc(C)n(C2CCCN(C(=O)c3cc(C4CC4)on3)C2)n1 (stereo unspecified) | -1.11 |
| Cn1ccc2c(C(=O)NC3CN4CCC3CC4)cccc21 (stereo unspecified) | -46.8 |
| COCCCNC(=O)c1cc(OC)c2ccoc2c1 | 16.9 |
| CCCN(C(=O)c1cnc(C)cn1)c1nc2c(s1)CCc1c-2cnn1C | -28 |
| CCn1cc(CN(C)S(=O)(=O)c2ccc(Cl)cc2)cn1 | 3.77 |
| CCc1cnc(NCC(c2ccncc2)N2CCOCC2)nc1 (stereo unspecified) | 8.71 |
| c1cc(C2CCN(Cc3nc(C4CC4)no3)CC2)[nH]n1 | 7.45 |
| CC(C)c1cc(COCCC(=O)O)no1 | -6.5 |
| COc1cccc(OC)c1CNC(Cc1ccsc1)c1ccc(C)cn1 (stereo unspecified) | 2.75 |
| Cc1ccc(C2CCCN2S(=O)(=O)N(C)CCc2ccccn2)o1 (stereo unspecified) | -5.31 |
| COC(=O)CNC(=O)CCc1cc(Cl)cs1 | -5.31 |
| CC(=O)NCCNC(=O)c1cnc2c(c1)nc(-c1ccccc1Cl)n2C | 4.99 |
| Cc1nc(C)n(CC2CCCCN2CC(=O)N(C)Cc2ccco2)n1 (stereo unspecified) | 2.65 |
| CCn1ccnc1CNC1CC(=O)N(CCc2cccc(Cl)c2)C1 (stereo unspecified) | -127 |
| C[C@@H]1C[C@@H]2CCN(C(=O)c3ccncn3)C[C@H]2O1 | -1.55 |
| COc1ccc(NC(=O)c2cccc(CN3CCCC3C)c2)cc1OC (stereo unspecified) | 0.636 |
| CN(C)C(CNC(=O)NCc1cc[nH]n1)c1ccco1 (stereo unspecified) | -5.47 |
| CCc1ncncc1C(=O)NCCNS(=O)(=O)c1ccccc1 | -6.55 |
| Cc1c(C(=O)N2CCCC(n3cccn3)C2)nnn1-c1ccccc1 (stereo unspecified) | -3.45 |
| O=C(CCn1cccn1)N1CCC(C2CCN(c3ncccn3)CC2)C1 (stereo unspecified) | 5.33 |
| CN1CCN(Cc2ccccc2CNC(=O)c2ccc(Br)cc2)CC1 | 4.44 |
| Cc1nc(COC(=O)c2cccnc2C)no1 | -0.2 |

| SMILES | cytotoxicity at 10 µM [%] |
| --- | --- |
| COCCN1CCN(CCS(=O)(=O)C(F)(F)F)CC1C (stereo unspecified) | -5.77 |
| COCCN1CCCC(O)(CN2CCN(c3cnccn3)CC2)C1=O (stereo unspecified) | 4.04 |
| COCC(=O)N[C@H](C)c1c(-c2ccc(OC)cc2)noc1C(=O)O | 0.588 |
| CCn1nccc1CNc1[nH]cnc2nc(C)nc1-2 | -12 |
| Cc1noc(C)c1CN1CCO[C@H]2CN(Cc3cncn3C)C[C@H]21 | -1.62 |
| O=C(NCCC(=O)N1CCCc2ccccc21)c1c(F)cccc1F | -14.5 |
| CNc1oc(-c2cc(S(=O)(=O)N3CCCC3)c(C)o2)nc1C#N | 5.08 |
| CNC(=O)CCc1cc(C)nc(C2CCN(c3cnccn3)CC2)c1 | 1.31 |
| Cc1ncnc(NCC(C)N(C)c2ccccc2)c1C (stereo unspecified) | 60.3 |
| CCC(c1ccccc1)N1CCN(CCO)CC1 (stereo unspecified) | -1.19 |
| CC(CCNC(=O)NCCc1ccncc1)c1ccccc1 (stereo unspecified) | -5.82 |
| CN1CCN(S(=O)(=O)c2cccc(F)c2)c2ccccc21 | 38.5 |
| Cn1ccnc1CN1CC[C@@H](NS(C)(=O)=O)[C@@H]1Cc1ccccc1 | -77.2 |
| Cc1ncsc1C(=O)NC1CCN(Cc2ccc(C#N)cc2)CC1 | -6.46 |
| O=C1CSC(c2ccccc2)c2c(n(C3CCOCC3)[nH]c2=O)N1 (stereo unspecified) | -4.69 |
| O=C(NCC1CCCCO1)c1ccc(-c2cccs2)[nH]c1=O (stereo unspecified) | -7.03 |
| CNC(=O)CS(=O)(=O)Cc1coc(-c2ccc(OC)cc2)n1 | -2.95 |
| Cc1nc(C)n(C2CCCN(C(=O)c3csc(C)n3)C2)n1 (stereo unspecified) | -18.7 |
| Cn1cc(CN2CCC(F)(F)C3(CCN(c4ncc(F)cn4)C3)C2)cn1 (stereo unspecified) | 1.2 |
